Source: ChEMBL document CHEMBL1133540, “4-Aminoquinolines: novel nociceptin antagonists with analgesic activity” (J Med Chem, 2000)

Tests used:
[1] = molecular target: T1, Nociceptin receptor (Homo sapiens, UniProt P41146); assay: Percent inhibition of [3H]nociceptin ( 0.5 nM ) binding at 10 uM
Outline: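 Single-point test at 10 μM compound against 0.5 nM [3H]nociceptin binding to human ORL1 in HeLa cell membranes. Buffer was Tris pH 8.5 with EDTA, protease inhibitor and BSA; incubation 30 min at room temperature. Filtration and scintillation counting. Specific binding = total minus binding in 1 μM unlabeled nociceptin. Read-out was percent inhibition.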

[2] = molecular target: T1, Nociceptin receptor; assay: Ability to displace [3H]nociceptin ( 0.5 nM ) binding from Opioid receptor like 1 expressed in HeLa cells.; format: cell-based
Outline: (§1)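 Membranes from HeLa cells expressing human ORL1 (25 μg protein/mL) in 50 mM Tris pH 8.5 with 2 mM EDTA, 0.1 mM p-aminophenylmethanesulfonyl fluoride and 2 mg/mL BSA. Incubated 30 min at room temperature with 0.5 nM [3H]nociceptin and varied compound concentrations. Bound radioactivity was collected by filtration and counted by scintillation. Nonspecific binding was set with 1 μM unlabeled nociceptin.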

[3] = molecular target: T1, Nociceptin receptor; assay: Compound was evaluated for its ability to displace [3H]nociceptin ( 0.5 nM ) binding from Opioid receptor like 1 expressed in HeLa cells; format: cell-based
Outline: as §1, with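 “nociceptin. Ki reported as mean ± SE, n=3-6.” for “nociceptin.”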

[4] = Effect of compound on nociceptin-induced allodynia :Values are the mean ( SE of allodynia score at 20 min. significantly different from control (nociceptin alone) by the Mann-Whitney U-test.; format: functional
[5] = Effect of compound on nociceptin-induced allodynia :Values are the mean ( SE of allodynia score at 20 min.; format: functional
Outline: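 Male ICR mice, 4 weeks old, unanesthetized; nociceptin (50 pg/5 μL) injected intrathecally. Test compound 0.3 mg/kg suspended in 0.5% methyl cellulose, or vehicle as control, given orally 60 min before nociceptin. Allodynia score read at 20 min; mean ± SE, n = 9; Mann–Whitney U-test versus nociceptin-alone control.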

[6] = molecular target: Delta-type opioid receptor (Homo sapiens, UniProt P41143); assay: Inhibition of [3H]naltrindole (0.55 nM) binding from human Opioid receptor delta 1 expressed in CHO-K1 cells.; format: cell-based
Delta-type opioid receptor, sequence (P41143 whole entry): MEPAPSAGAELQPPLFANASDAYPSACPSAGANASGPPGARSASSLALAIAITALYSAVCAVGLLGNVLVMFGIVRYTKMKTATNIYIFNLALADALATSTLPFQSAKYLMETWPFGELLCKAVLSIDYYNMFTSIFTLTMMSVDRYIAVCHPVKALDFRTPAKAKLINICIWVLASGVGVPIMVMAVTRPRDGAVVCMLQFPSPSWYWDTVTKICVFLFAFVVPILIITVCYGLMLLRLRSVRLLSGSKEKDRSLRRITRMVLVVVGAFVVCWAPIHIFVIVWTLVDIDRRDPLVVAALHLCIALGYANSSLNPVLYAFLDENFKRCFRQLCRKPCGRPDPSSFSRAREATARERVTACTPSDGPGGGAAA
Outline: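 Human δ-opioid receptor from CHO-K1 membranes in 50 mM Tris-HCl pH 7.4, 5 mM MgCl2, 10% sucrose. Incubated 1 h at room temperature with 0.55 nM [3H]naltrindole and varied compound concentrations. Filter-bound radioactivity counted. 10 μM naloxone defined nonspecific binding. Ki as mean ± SE, n=3.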

[7] = molecular target: Mu-type opioid receptor (Homo sapiens, UniProt P35372); assay: Inhibition of [3H]diprenorphine (0.33 nM) binding from human Opioid receptor mu 1 expressed in CHO-K1 cells.; format: cell-based
Mu-type opioid receptor, sequence (P35372 whole entry): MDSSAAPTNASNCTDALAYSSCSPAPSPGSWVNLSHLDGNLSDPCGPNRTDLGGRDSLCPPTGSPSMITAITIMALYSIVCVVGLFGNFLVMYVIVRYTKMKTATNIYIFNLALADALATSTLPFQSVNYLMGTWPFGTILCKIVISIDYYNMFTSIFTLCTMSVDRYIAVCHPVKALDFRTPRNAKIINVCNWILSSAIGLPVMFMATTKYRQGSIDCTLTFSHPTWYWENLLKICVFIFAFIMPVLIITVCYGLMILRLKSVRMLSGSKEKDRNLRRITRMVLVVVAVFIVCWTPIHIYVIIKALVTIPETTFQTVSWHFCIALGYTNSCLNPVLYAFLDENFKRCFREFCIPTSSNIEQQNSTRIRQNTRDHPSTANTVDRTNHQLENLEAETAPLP
Outline: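 CHO-K1 membranes expressing human μ-opioid receptor in 50 mM Tris-HCl pH 7.4 with 5 mM MgCl2 and 10% sucrose. Incubated 2.5 h at room temperature with 0.33 nM [3H]diprenorphine over a compound concentration range. Filtration and scintillation counting. Nonspecific binding defined with 10 μM naloxone. Ki given as mean ± SE, n=3.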

[8] = molecular target: Kappa-type opioid receptor (Homo sapiens, UniProt P41145); assay: Inhibition of [3H][…] (0.55 nM) binding from human Opioid receptor kappa 1
Kappa-type opioid receptor, sequence (P41145 whole entry): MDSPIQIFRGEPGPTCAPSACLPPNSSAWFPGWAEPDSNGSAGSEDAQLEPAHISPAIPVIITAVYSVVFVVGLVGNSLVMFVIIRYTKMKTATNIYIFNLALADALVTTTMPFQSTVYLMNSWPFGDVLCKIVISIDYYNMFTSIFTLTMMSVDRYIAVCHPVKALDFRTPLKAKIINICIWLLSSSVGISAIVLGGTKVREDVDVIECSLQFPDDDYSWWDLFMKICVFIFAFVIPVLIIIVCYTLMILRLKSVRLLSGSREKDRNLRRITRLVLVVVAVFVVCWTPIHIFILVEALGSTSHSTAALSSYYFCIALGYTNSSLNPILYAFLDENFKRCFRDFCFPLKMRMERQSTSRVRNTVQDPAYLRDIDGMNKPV

T1 sequence (P41146 whole entry): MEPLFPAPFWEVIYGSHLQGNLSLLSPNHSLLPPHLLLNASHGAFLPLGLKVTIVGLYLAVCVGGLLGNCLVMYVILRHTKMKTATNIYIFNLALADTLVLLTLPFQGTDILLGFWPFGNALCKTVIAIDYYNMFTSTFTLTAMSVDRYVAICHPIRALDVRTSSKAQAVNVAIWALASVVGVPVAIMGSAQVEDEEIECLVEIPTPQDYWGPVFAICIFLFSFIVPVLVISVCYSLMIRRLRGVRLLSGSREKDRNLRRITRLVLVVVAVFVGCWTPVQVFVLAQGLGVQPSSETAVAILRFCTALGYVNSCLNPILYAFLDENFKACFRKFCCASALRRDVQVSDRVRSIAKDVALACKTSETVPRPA

SMILES | inhibition [1] | Ki [2] | other results
Cc1cc(N)c2cc(NC(=O)c3ccccc3-c3ccccc3)ccc2n1 | 51.7% | 369 nM | –
Cc1cc(N)c2cc(NC(=O)c3ccccc3CCc3ccccc3)ccc2n1 | 90.5% | – | Ki [3]: 79.9 nM
Cc1cc(N)c2cc(NC(=O)c3ccccc3COc3ccc(Br)cc3)ccc2n1 | – | 2.6 nM | –
Cc1cc(N)c2cc(NC(=O)c3ccccc3Cc3ccccc3)ccc2n1 | 45.4% | – | –
Cc1cc(N)c2cc(NC(=O)c3ccccc3)ccc2n1 | 32.9% | – | –
Cc1cc(N)c2cc(NC(=O)c3ccccc3COc3ccccc3)ccc2n1 | 93.6% | – | Ki [3]: 50.7 nM
CCCc1cc(N)c2cc(NC(=O)c3ccccc3COc3ccc(Cl)cc3)ccc2n1 | – | 1.8 nM | –
Nc1ccnc2ccc(NC(=O)c3ccccc3COc3ccc(Cl)cc3)cc12 | – | 85.6 nM | –
Cc1cc(N)c2cc(NC(=O)c3ccccc3CCCc3ccccc3)ccc2n1 | 98% | 121 nM | –
CCc1cc(N)c2cc(NC(=O)c3ccccc3COc3ccc(Cl)cc3)ccc2n1 | – | 1.8 nM | –
Cc1cc(N)c2cc(NC(=O)c3ccccc3COc3ccc(N)cc3)ccc2n1 | – | 82.4 nM | –
Cc1cc(N)c2cc(NC(=O)c3cccc(CCc4ccccc4)c3)ccc2n1 | 23% | – | –
CC(C)C[C@H](NC(=O)[C@H](CCCCN)NC(=O)[C@H](CCCN=C(N)N)NC(=O)[C@H](C)NC(=O)[C@H](CO)NC(=O)[C@H](CCCCN)NC(=O)[C@H](CCCN=C(N)N)NC(=O)[C@H](C)NC(=O)CNC(=O)[C@@H](NC(=O)[C@H](Cc1ccccc1)NC(=O)CNC(=O)CNC(=O)[C@@H](N)Cc1ccccc1)[C@@H](C)O)C(=O)N[C@@H](C)C(=O)N[C@@H](CC(N)=O)C(=O)N[C@@H](CCC(N)=O)C(=O)O.CCc1ccc(OCc2ccccc2C(=O)Nc2ccc3nc(C)cc(N)c3c2)cc1 | – | – | Allodynia score [4]: < 3.11
Cc1cc(N)c2cc(NC(=O)c3ccccc3COc3cccc(Cl)c3)ccc2n1 | – | 20.4 nM | –
Cc1ccc(CCc2ccccc2C(=O)Nc2ccc3nc(C)cc(N)c3c2)cc1 | – | 88.5 nM | –
CC(C)C[C@H](NC(=O)[C@H](CCCCN)NC(=O)[C@H](CCCNC(=N)N)NC(=O)[C@H](C)NC(=O)[C@H](CO)NC(=O)[C@H](CCCCN)NC(=O)[C@H](CCCNC(=N)N)NC(=O)[C@H](C)NC(=O)CNC(=O)[C@@H](NC(=O)[C@H](Cc1ccccc1)NC(=O)CNC(=O)CNC(=O)[C@@H](N)Cc1ccccc1)[C@@H](C)O)C(=O)N[C@@H](C)C(=O)N[C@@H](CC(N)=O)C(=O)N[C@@H](CCC(N)=O)C(=O)O | – | – | Allodynia score [5]: 7.11
Cc1ccc(OCc2ccccc2C(=O)Nc2ccc3nc(C)cc(N)c3c2)cc1 | – | 7 nM | –
Cc1cc(N)c2cc(NC(=O)c3ccccc3COc3ccc(Cl)cc3)ccc2n1 | – | 2.2 nM | –
Cc1cc2ccc(NC(=O)c3ccccc3COc3ccc(Cl)cc3)cc2c(N)n1 | – | 37.3 nM | –
Cc1cc(N)c2cc(NC(=O)c3ccccc3COc3ccc(C(F)(F)F)cc3)ccc2n1 | – | 1.8 nM | –
Cc1cc(N)c2cc(NC(=O)c3ccccc3COc3ccc(O)cc3)ccc2n1 | – | 46.7 nM | –
Cc1cc(N)c2cc(NC(=O)c3ccc(CCc4ccccc4)cc3)ccc2n1 | 48.4% | – | –
CCc1ccc(OCc2ccccc2C(=O)Nc2ccc3nc(C)cc(N)c3c2)cc1 | – | 8.2 nM | Ki [6]: 8650 nM; Ki [7]: 103 nM; Ki [8]: 1060 nM
